Active and inactive are the calls of the source. No cut-off for these calls is given here. Peptide text beside a SMILES is read from it.
Key:
Jurkat (Homo sapiens) = assay: Inhibition of ICAM1-LFA1 mediated adhesion in Jurkat cells
Erythrocyte = assay: Inhibition of CD2-CD58 interaction assessed as inhibition of E-rosette formation between Jurkat cells and sheep RBCs at 200 uM; type: cell-based; parameters: Activity: scale not given: the % may be the effect or the level left
Method in brief: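 E-rosetting: test peptide added first to AET-treated sheep red blood cells (CD58-expressing), then an equal amount of Jurkat T cells (CD2-expressing). Cells with five or more bound SRBCs scored as rosettes. Read-out is % inhibition of rosette formation versus untreated cells, mean of three independent experiments; anti-CD58 antibody as positive control.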

Jurkat [1] = assay: Inhibition of CD2-CD58 interaction assessed as inhibition of adhesion between Jurkat cells and Caco-2 cells at 90 uM; type: cell-based; details: Homo sapiens
Method in brief: (§1)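 Lymphocyte–epithelial adhesion: peptide added to confluent Caco-2 monolayer (hCD58), then BCECF-labelled Jurkat cells (hCD2). 45 min at 37 °C, nonadherent cells washed off with PBS, bound Jurkat cells lysed with Triton X-100, lysate fluorescence read. Result expressed as % inhibition versus untreated, mean of three independent experiments.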

Jurkat [2] = assay: Inhibition of CD2-CD58 interaction assessed as inhibition of adhesion between Jurkat cells and Caco-2 cells; type: cell-based; details: Homo sapiens, dose or concentration not given here
Method in brief: as §1

## CC[C@H](C)[C@@H]1NC(=O)[C@H](CCCCN)NC(=O)[C@H](N)C(C)(C)SSC[C@H](C(=O)O)NC(=O)[C@H](CO)NC(=O)[C@H]([C@@H](C)CC)NC(=O)[C@H](Cc2ccc(O)cc2)NC(=O)[C@H](CC(=O)O)NC(=O)[C@H]([C@@H](C)O)NC(=O)[C@H]([C@@H](C)CC)NC(=O)[C@H](CC(=O)O)NC(=O)[C@H](CC(=O)O)NC1=O
Jurkat (Homo sapiens)
  Activity: inactive
Erythrocyte
  Activity: 45%
Jurkat [1]
  inhibition: 60%

## CC[C@H](C)[C@H](NC(=O)[C@H](CCCCN)NC(=O)[C@@H](N)Cc1c[nH]c2ccccc12)C(=O)N[C@@H](CC(=O)O)C(=O)N[C@@H](CC(=O)O)C(=O)N[C@H](C(=O)N[C@H](C(=O)N[C@@H](CC(=O)O)C(=O)N[C@@H](Cc1ccc(O)cc1)C(=O)N[C@H](C(=O)N[C@@H](CO)C(=O)N[C@H](C(=O)O)C(C)C)[C@@H](C)CC)[C@@H](C)O)[C@@H](C)CC (H-WKIDDITDYISV-OH)
Erythrocyte
  inhibition: 35%

## CC[C@H](C)[C@@H]1NC(=O)[C@H](CC(=O)O)NC(=O)[C@H](CC(=O)O)NC(=O)[C@H]([C@@H](C)CC)NC(=O)[C@H](CCCCN)NC(=O)[C@H](N)C(C)(C)SSC[C@H](C(=O)O)NC(=O)[C@H](CO)NC(=O)[C@H]([C@@H](C)CC)NC(=O)[C@H](Cc2ccc(O)cc2)NC(=O)[C@H](CC(=O)O)NC(=O)[C@H]([C@@H](C)O)NC(=O)[C@H](CCCCN)NC(=O)[C@H](CC(=O)O)NC1=O
Erythrocyte
  inhibition: 25%

## CC[C@H](C)[C@@H]1NC(=O)[C@H](CC(=O)O)NC(=O)[C@H](CC(=O)O)NC(=O)[C@H](N)C(C)(C)SSC[C@H](C(=O)O)NC(=O)[C@H](CC(=O)O)NC(=O)[C@H](Cc2ccc(O)cc2)NC(=O)[C@H]([C@@H](C)CC)NC(=O)[C@H](CO)NC(=O)[C@H](C(C)C)NC(=O)[C@H](CCCCN)NC(=O)[C@H](CCC(=O)O)NC(=O)[C@H](Cc2c[nH]c3ccccc23)NC(=O)[C@H](CCCCN)NC1=O
Jurkat (Homo sapiens)
  Activity: inactive
Erythrocyte
  inhibition: 40%
Jurkat [1]
  inhibition: 50%

## CC[C@H](C)[C@@H]1NC(=O)[C@H](CC(=O)O)NC(=O)[C@H](CC(=O)O)NC(=O)[C@H](N)C(C)(C)SSC[C@@H](C(=O)O)NC(=O)[C@H](CC(=O)O)NC(=O)[C@H](Cc2ccc(O)cc2)NC(=O)[C@H]([C@@H](C)CC)NC(=O)[C@H](CO)NC(=O)[C@H](C(C)C)NC(=O)[C@H](Cc2c[nH]c3ccccc23)NC(=O)[C@H](CCCCN)NC1=O
Erythrocyte
  inhibition: 30%

## CC[C@H](C)[C@H](N)C(=O)N[C@@H](CC(=O)O)C(=O)N[C@@H](CC(=O)O)C(=O)N[C@H](C(=O)N[C@@H](CCCCN)C(=O)N[C@@H](Cc1c[nH]c2ccccc12)C(=O)N[C@@H](CCC(=O)O)C(=O)N[C@@H](CCCCN)C(=O)N[C@H](C(=O)N[C@@H](CO)C(=O)N[C@H](C(=O)N[C@@H](Cc1ccc(O)cc1)C(=O)N[C@@H](CC(=O)O)C(=O)N[C@H](C(=O)O)[C@@H](C)O)[C@@H](C)CC)C(C)C)[C@@H](C)CC (H-IDDIKWEKVSIYDT-OH)
Jurkat [2]
  inhibition: 30%

## CC[C@H](C)[C@H](NC(=O)[C@H](CC(=O)O)NC(=O)[C@H](CC(=O)O)NC(=O)[C@@H](NC(=O)[C@H](CCCCN)NC(=O)[C@@H](N)Cc1c[nH]c2ccccc12)[C@@H](C)CC)C(=O)N[C@@H](CC(=O)O)C(=O)N[C@@H](CCCCN)C(=O)N[C@H](C(=O)N[C@@H](CC(=O)O)C(=O)N[C@@H](Cc1ccc(O)cc1)C(=O)N[C@H](C(=O)N[C@@H](CO)C(=O)N[C@H](C(=O)O)C(C)C)[C@@H](C)CC)[C@@H](C)O (H-WKIDDIDKTDYISV-OH)
Erythrocyte
  inhibition: 15%
